From PubChem BioAssay
Active and inactive are the calls of the source.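 The calls were made as follows: active = duplicate-averaged activation above buffer control mean plus 5 SD of those controls; inactive = the rest.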

Assay: thallium flux activation in parental CHO cells, counter-screen for KCNQ1 potentiator project (AID 493006)
Details: parental CHO-K1 cells, FluxOR thallium flux, at 10 µM; hits give high values
Procedure, shortened: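 Assay system: Untransfected host CHO-K1 cells with FluxOR thallium dye | Probe or stimulus: Potassium/thallium depolarization pulse | Schedule: Overnight 37 °C plating, 90 min RT dye, 20 min compound | Detection: Kinetic thallium-flux fluorescence | Read-out: Max-minus-min fluorescence over baseline, percent of buffer-to-R-L3 span | Benchmarks: Low control buffer, high control R-L3 activator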

Row | SMILES | outcome | activation
1 | Cc1cccc(CC2CC(=O)N(c3ccc(C)cc3Br)C2=O)c1 (centres undefined) | inactive | 
2 | O=C(CSc1nc2cc(Cl)ccc2s1)c1cc2ccccc2o1 | inactive | 
3 | Cc1ccc(C)c(SCC(=O)NC(=O)Nc2ccc3c(c2)OCCO3)c1 | inactive | 
4 | NC(N)=N/N=C/c1ccccc1OC(F)F | inactive | 
5 | O=C(CCOc1ccccc1)Nc1ccnn1C1CCN(Cc2ccc(CO)o2)CC1 | inactive | 
6 | CC(=O)N[C@H]1[C@H](OC2CCCCC2)O[C@H](COC(C)=O)[C@@H](OC(C)=O)[C@@H]1OC(C)=O | inactive | 
7 | CCOc1ccccc1C1c2[nH]c3ccccc3c2C[C@H]2C(=O)N(C3CC3)CC(=O)N12 (some centres undefined) | inactive | 
8 | Cc1ccc(C)c(NC(=S)NNC(=O)c2cc3c(s2)CCC(C)C3)c1 (centres undefined) |  | 192% (active)
9 | COc1ccccc1C(=O)NNC(=O)C(=O)NC1CCCCC1 |  | 262% (active)
10 | COc1ccc(-c2oc3ccccc3c(=O)c2OC(C)=O)cc1 |  | 144% (active)
11 | COC(=O)COc1ccc(-c2ccccc2)cc1C=O |  | 179% (active)
12 | CCOC(=O)c1cc2c(=O)n3ccccc3nc2n(CCCOC)c1=NC(=O)c1ccncc1 | inactive | 
13 | COc1ccc(CCN(C)C(=O)CSc2nnc(-c3ccco3)o2)cc1OC | inactive | 
14 | CCC(C)n1c(=S)[nH]c2c(sc3ccc([N+](=O)[O-])cc32)c1=O (centres undefined) |  | 764% (active)
15 | S=c1[nH]cc(Cc2ccccc2)s1 |  | 205% (active)
16 | CCOC(=O)Cn1c(=S)[nH]c2c(oc3ccc(Cl)cc32)c1=O |  | 226% (active)
17 | CCC(O)(CC)C(=O)NN(C(=O)CCl)c1ccccc1 | inactive | 
18 | CCOc1ccc(-n2cc(-c3ccccc3)c3c(=S)nc[nH]c32)cc1 |  | 337% (active)
19 | CC1CCN(c2ncnc3ccccc23)CC1 | inactive | 
